Measured values: ChEMBL document CHEMBL1221274, “Discovery and expanded SAR of 4,4-disubstituted quinazolin-2-ones as potent T-type calcium channel antagonists” (Bioorg Med Chem Lett, 2010)
Active and inactive are the calls of the source. The calls are words filed in the database; no cut-off is given here.

Legend:
[1] = target: Voltage-dependent T-type calcium channel subunit alpha-1I (Homo sapiens) (UniProt Q9P0X4); test: Antagonist activity at Cav3.3 alpha1i by depolarized FLIPR assay; format: functional
[2] = target: Voltage-dependent T-type calcium channel subunit alpha-1I (Homo sapiens) (UniProt Q9P0X4); test: Antagonist activity at Cav3.3 alpha1i by hyperpolarized FLIPR assay; format: functional
[3] = target: T1, PXR (nuclear receptor subfamily 1 group I member 2) (Homo sapiens, UniProt O75469); test: PXR activation relative to rifampicin at 10 uM; settings: activation
T1 sequence (O75469 whole entry): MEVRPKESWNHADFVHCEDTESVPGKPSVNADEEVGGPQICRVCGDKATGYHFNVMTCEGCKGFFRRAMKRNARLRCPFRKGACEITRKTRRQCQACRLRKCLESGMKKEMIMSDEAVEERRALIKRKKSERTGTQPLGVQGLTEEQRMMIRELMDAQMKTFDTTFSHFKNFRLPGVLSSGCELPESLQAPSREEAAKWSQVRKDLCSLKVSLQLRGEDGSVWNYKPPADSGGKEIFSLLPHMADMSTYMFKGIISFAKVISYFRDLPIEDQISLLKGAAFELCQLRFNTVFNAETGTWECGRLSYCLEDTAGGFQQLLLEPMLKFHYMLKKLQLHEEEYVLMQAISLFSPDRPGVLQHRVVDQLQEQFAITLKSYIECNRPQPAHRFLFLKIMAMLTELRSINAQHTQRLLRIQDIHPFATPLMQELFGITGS

[4] = target: T2, Nuclear receptor subfamily 1 group I member 2 (Homo sapiens, UniProt O75469); test: PXR activation relative to rifampicin at 10 uM; settings: 10 µM
T2 sequence (O75469 whole entry): T1 sequence (O75469 whole entry)

[5] = Metabolic stability in human liver microsome assessed as compound remaining after 60 mins; format: ADME; settings: liver microsomes, read-out: Stability
Procedure, shortened: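 Human liver microsomes (0.2 mg protein/mL) incubated with test compound at 1 µM plus NADPH cofactor at 37 °C for 30 or 60 min; percent parent compound remaining measured.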

[6] = species: Homo sapiens; test: Plasma protein binding in human; settings: read-out: PPB (converted)
[7] = test system: Rattus norvegicus; test: Effect on sleep-awake pattern in rat assessed as increase in delta sleep at 10 mg/kg, po for 16 hrs; format: functional, organism-based; set-up: dose 10 mg/kg
Procedure, shortened: (§1)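 Crossover rat study over seven days, n = 7 male rats. ECoG and EMG recorded for 16 h and scored as active wake, light sleep, delta sleep or REM, as minutes per 30 min bin (±SEM). Each time point compared by linear mixed-effects ANOVA.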

[8] = Half life in monkey; format: ADME, organism-based, Macaca mulatta; settings: rhesus monkey, in vivo
[9] = Plasma clearance in rat; format: ADME, organism-based
[10] = test system: Rattus norvegicus; test: Effect on sleep-awake pattern in rat assessed as decrease in REM sleep at 10 mg/kg, po for 16 hrs; format: functional, organism-based; set-up: dose 10 mg/kg; procedure, shortened: as §1
[11] = Oral bioavailability in rat; format: ADME, organism-based; settings: in vivo
[12] = species: Homo sapiens; test: Effect on human Pgp-mediated drug transport assessed as efflux ratio of permeability from basolateral to apical over apical to basolateral side
[13] = Plasma clearance in monkey; format: ADME, organism-based, Macaca mulatta; settings: rhesus monkey
[14] = Plasma clearance in dog; format: ADME, organism-based, Canis lupus familiaris
[15] = Volume of distribution at steady state in dog; format: ADME, organism-based, Canis lupus familiaris; settings: in vivo, read-out: Vdss
[16] = Plasma protein binding in rat; format: ADME, cell-free; settings: read-out: PPB (converted)
[17] = Half life in rat; format: ADME, organism-based; settings: in vivo
[18] = test system: Rattus norvegicus; test: Effect on sleep-awake pattern in rat assessed as decrease in active awake at 10 mg/kg, po for 16 hrs; format: functional, organism-based; set-up: dose 10 mg/kg; procedure, shortened: as §1
[19] = test system: Rattus norvegicus; test: Antiepileptic activity in […] rat assessed as inhibition of total seizures at 10 mg/kg, po after 4 hrs; format: functional
Procedure, shortened: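 Seizure suppression measured by EEG in WAG/Rij rats (absence epilepsy model) after oral dosing; total seizure time scored 4 h post dose and expressed as percent inhibition.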

[20] = Oral bioavailability in monkey; format: ADME, organism-based, Macaca mulatta; settings: rhesus monkey, in vivo
[21] = Half life in dog; format: ADME, organism-based, Canis lupus familiaris; settings: in vivo
[22] = Volume of distribution at steady state in rat; format: ADME, organism-based; settings: in vivo, read-out: Vdss
[23] = species: Rattus norvegicus; test: Effect on rat Pgp-mediated drug transport assessed as efflux ratio of permeability from basolateral to apical over apical to basolateral side
[24] = Volume of distribution at steady state in monkey; format: ADME, organism-based, Macaca mulatta; settings: rhesus monkey, in vivo; read-out: Vdss
[25] = target: Cytochrome P450 3A4 (Homo sapiens, UniProt P08684); test: Inhibition of CYP3A4; format: ADME; settings: TDE = time-dependent effect
Sequence of Cytochrome P450 3A4 (P08684 whole entry): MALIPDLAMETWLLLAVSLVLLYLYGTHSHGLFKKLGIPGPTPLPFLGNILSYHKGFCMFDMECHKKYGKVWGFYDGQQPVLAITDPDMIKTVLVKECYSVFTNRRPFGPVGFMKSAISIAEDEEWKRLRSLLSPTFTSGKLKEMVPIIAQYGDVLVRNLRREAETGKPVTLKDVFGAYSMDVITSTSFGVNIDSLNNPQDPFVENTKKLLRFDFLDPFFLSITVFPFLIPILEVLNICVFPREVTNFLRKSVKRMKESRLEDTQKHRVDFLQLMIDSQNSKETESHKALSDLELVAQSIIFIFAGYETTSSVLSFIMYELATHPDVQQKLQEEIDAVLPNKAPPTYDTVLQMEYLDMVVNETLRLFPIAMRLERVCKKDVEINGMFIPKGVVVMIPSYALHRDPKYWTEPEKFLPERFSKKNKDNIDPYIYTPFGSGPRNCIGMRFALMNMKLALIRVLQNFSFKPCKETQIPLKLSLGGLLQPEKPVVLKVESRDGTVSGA

Sequence of Voltage-dependent T-type calcium channel subunit alpha-1I (Homo sapiens) (Q9P0X4 whole entry): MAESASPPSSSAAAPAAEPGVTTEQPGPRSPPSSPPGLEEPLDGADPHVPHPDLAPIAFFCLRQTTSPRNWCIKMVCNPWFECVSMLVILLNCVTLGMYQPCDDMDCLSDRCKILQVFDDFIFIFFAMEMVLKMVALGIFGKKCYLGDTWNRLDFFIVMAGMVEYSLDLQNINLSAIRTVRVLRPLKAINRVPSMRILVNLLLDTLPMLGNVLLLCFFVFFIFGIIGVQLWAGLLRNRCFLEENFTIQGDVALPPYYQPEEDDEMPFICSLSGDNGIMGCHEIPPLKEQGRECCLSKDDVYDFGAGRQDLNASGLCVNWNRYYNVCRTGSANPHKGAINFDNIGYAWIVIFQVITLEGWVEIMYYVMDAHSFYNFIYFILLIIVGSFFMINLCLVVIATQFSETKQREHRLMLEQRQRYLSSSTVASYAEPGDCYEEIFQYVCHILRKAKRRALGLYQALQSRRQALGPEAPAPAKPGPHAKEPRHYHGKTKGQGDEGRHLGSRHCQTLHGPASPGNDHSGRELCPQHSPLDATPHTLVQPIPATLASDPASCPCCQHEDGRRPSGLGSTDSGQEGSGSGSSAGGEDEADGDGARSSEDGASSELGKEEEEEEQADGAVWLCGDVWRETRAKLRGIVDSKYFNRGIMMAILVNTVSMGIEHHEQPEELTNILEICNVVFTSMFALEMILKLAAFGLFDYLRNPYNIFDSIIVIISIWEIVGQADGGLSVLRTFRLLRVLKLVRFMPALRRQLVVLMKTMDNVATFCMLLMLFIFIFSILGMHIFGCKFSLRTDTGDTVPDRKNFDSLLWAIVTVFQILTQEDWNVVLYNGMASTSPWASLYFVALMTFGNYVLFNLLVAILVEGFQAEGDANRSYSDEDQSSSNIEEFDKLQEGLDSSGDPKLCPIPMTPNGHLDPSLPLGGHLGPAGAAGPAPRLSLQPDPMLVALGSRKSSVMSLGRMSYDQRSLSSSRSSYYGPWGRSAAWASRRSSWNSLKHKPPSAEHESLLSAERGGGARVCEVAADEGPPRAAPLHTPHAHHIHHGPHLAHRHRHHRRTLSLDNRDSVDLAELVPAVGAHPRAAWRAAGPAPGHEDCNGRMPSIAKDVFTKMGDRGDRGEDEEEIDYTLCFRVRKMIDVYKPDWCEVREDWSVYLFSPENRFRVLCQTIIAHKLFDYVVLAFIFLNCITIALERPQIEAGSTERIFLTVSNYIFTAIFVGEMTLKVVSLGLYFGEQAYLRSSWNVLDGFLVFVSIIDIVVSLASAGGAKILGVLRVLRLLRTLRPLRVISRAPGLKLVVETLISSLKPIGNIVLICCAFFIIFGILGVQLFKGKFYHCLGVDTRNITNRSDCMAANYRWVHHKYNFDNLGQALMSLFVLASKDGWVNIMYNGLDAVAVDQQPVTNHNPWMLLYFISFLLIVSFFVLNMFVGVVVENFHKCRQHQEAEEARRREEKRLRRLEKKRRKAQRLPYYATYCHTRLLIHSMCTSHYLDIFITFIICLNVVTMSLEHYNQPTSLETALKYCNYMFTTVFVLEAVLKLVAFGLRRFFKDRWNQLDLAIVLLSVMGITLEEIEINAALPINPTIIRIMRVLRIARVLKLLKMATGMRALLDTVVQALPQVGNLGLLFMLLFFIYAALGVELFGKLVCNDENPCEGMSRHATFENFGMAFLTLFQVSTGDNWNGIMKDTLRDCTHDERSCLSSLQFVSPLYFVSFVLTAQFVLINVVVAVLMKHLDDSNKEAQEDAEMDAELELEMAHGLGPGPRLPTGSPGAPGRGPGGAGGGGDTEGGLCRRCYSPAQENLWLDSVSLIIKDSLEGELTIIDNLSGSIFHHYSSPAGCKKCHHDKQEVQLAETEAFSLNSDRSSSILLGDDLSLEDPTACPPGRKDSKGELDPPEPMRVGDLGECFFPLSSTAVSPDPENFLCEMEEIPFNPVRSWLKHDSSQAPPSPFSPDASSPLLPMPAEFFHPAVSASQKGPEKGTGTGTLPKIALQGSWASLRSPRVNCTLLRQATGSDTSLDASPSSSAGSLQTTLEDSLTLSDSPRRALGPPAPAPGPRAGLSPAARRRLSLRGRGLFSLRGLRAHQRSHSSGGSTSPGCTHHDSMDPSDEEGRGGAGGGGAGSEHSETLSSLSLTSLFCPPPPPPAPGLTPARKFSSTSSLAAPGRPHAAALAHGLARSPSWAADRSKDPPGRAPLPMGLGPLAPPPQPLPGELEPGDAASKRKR

CCCC1(c2ccc(OC)cc2)c2cc(Cl)ccc2NC(=O)N1CC(F)(F)F (centres undefined)
Activity [1]: 879 nM

C=CCC1(c2ccccc2)c2cc(Cl)ccc2NC(=O)N1CC(F)(F)F (centres undefined)
Activity [1]: 87 nM

O=C1Nc2ccc(Cl)cc2C(CC(F)F)(c2ccc(F)cc2)N1CC(F)(F)F (single isomer, unassigned; 31A)
Activity [1]: 60 nM

CC[C@]1(c2ccc(F)cc2)c2cc(Cl)ccc2NC(=O)N1CC(F)(F)F
Activity [2]: 239 nM | Activity [1]: 61 nM

CCC1(c2ccccc2)c2cc(Cl)ccc2NC(=O)N1CC(F)(F)F (single isomer, unassigned; 21A)
Activity [1]: 71 nM

CCC1(c2ccccc2)c2cc(F)ccc2NC(=O)N1CC(F)(F)F (single isomer, unassigned; 35B) [listing 1 of 2 here]
Activity [1]: 3740 nM

CC(C)(C)C1(c2ccccc2)c2cc(F)ccc2NC(=O)N1CC(F)(F)F (centres undefined)
Activity [1]: 757 nM | activation at 10 µM [3]: 44%

O=C1Nc2ccc(Cl)cc2C(CC(F)F)(c2ccc(F)cc2)N1CC(F)(F)F (single isomer, unassigned; 31B)
Activity [1]: 469 nM

CCC1(c2ccccc2)c2c(ccc(Cl)c2F)NC(=O)N1CC(F)(F)F (centres undefined)
Activity [1]: 132 nM | activation at 10 µM [3]: 61%

O=C1Nc2ccc(F)c(F)c2C(CCO)(c2ccc(F)cc2)N1CC(F)(F)F (centres undefined)
Activity [1]: 3090 nM

CCC1(c2ccccc2)c2cc(F)ccc2NC(=O)N1CC(F)(F)F (single isomer, unassigned; 35A) [listing 1 of 2 here]
Activation [4]: 63%

N#Cc1ccc([C@@]2(C3CC3)c3cc(Cl)ccc3NC(=O)N2CC(F)(F)F)cc1
Activity [2]: 590 nM | Activity [1]: 14 nM

CCCC1(c2ccc(F)cc2)c2c(ccc(F)c2F)NC(=O)N1CC(F)(F)F (centres undefined)
Activity [1]: 6 nM | activation at 10 µM [3]: 73%

CCCC1(c2ccc(F)cc2)c2cc(Cl)ccc2NC(=O)N1CC(F)(F)F (single isomer, unassigned; 24B)
Activity [1]: 1320 nM

CCC1(c2ccccc2)c2cc(F)ccc2NC(=O)N1CC(F)(F)F (single isomer, unassigned; 35A) [listing 2 of 2 here]
Activity [1]: 50 nM

CCCCC1(C2CC2)c2cc(Cl)ccc2NC(=O)N1CC(F)(F)F (centres undefined)
Activity [1]: 111 nM

CCCC1(c2ccccc2)c2cc(F)ccc2NC(=O)N1CC(F)(F)F (centres undefined)
Activity [1]: 38 nM | activation at 10 µM [3]: 49%

N#CC1(c2ccc(F)cc2)c2c(ccc(F)c2F)NC(=O)N1CC(F)(F)F (centres undefined)
Activity [1]: 290 nM

CCC1(c2ccccc2)c2cc(F)ccc2NC(=O)N1CC(F)(F)F (single isomer, unassigned; 35B) [listing 2 of 2 here]
activation at 10 µM [3]: 74%

CCC1(c2ccc(F)cc2)c2cc(F)ccc2NC(=O)N1CC(F)(F)F (centres undefined)
Activity [1]: 25 nM | activation at 10 µM [3]: 58%

CCCC1(c2cccc(Oc3ccccn3)c2)c2cc(Cl)ccc2NC(=O)N1CC(F)(F)F (centres undefined)
Activity [1]: 73 nM

O=C1Nc2ccc(Cl)cc2C(CCF)(c2ccc(F)cc2)N1CC(F)(F)F (single isomer, unassigned; 30A)
Activity [1]: 42 nM

CCC1(c2ccccc2)c2c(F)ccc(F)c2NC(=O)N1CC(F)(F)F (centres undefined)
Activity [1]: 657 nM | activation at 10 µM [3]: 91%

O=C1Nc2ccc(Cl)cc2C(CCF)(c2ccc(F)cc2)N1CC(F)(F)F (single isomer, unassigned; 30B)
Activity [1]: 905 nM

CCC1(c2ccccc2)c2c(ccc(F)c2F)NC(=O)N1CC(F)(F)F (single isomer, unassigned) [listing 1 of 2 here]
activation at 10 µM [3]: 48%

CCCC1(c2cccc(-c3ccnn3C)c2)c2cc(Cl)ccc2NC(=O)N1CC(F)(F)F (centres undefined)
Activity [1]: 318 nM

O=C1Nc2ccc(F)c(F)c2C(CCF)(c2ccc(F)cc2)N1CC(F)(F)F (centres undefined)
Activity [1]: 17 nM | activation at 10 µM [3]: 53% | remaining at 1 h [5]: 66%

CCC1(c2ccccc2)c2c(ccc(F)c2F)NC(=O)N1CC(F)(F)F (single isomer, unassigned) [listing 2 of 2 here]
Activity [1]: 20 nM

CCC1(c2ccc(F)c(F)c2)c2cc(Cl)ccc2NC(=O)N1CC(F)(F)F (centres undefined)
Activity [1]: 141 nM

CCC1(c2ccc(F)cc2)c2c(ccc(F)c2F)N(Cc2c(C)noc2C)C(=O)N1CC(F)(F)F (centres undefined)
Activity [1]: 1830 nM

CCC1(c2ccccc2)c2cc(Cl)ccc2NC(=O)N1C (centres undefined)
Activity [2]: 2170 nM | Activity [1]: 847 nM

CCC(C)C1(C2CC2)c2cc(Cl)ccc2NC(=O)N1CC(F)(F)F (centres undefined)
Activity [1]: 447 nM

CCCC1(c2cccc(N3CCOCC3)c2)c2cc(Cl)ccc2NC(=O)N1CC(F)(F)F (centres undefined)
Activity [1]: 161 nM

CCCC1(c2cccc(-c3nccs3)c2)c2cc(Cl)ccc2NC(=O)N1CC(F)(F)F (centres undefined)
Activity [1]: 62 nM

CCC1(c2ccc(F)cc2)c2c(ccc(F)c2F)N(CCOC)C(=O)N1CC(F)(F)F (centres undefined)
Activity [1]: 53 nM | activation at 10 µM [3]: 70%

CCC1(c2ccccc2)c2cc(Cl)ccc2NC(=O)N1CC(F)(F)F (single isomer, unassigned; 21B)
Activity [1]: 3880 nM

CCC1(c2ccccc2)c2c(F)cccc2NC(=O)N1CC(F)(F)F (centres undefined)
Activity [1]: 111 nM | activation at 10 µM [3]: 83%

CCC1(c2ccc(F)cc2)c2c(ccc(F)c2F)NC(=O)N1CC(F)(F)F (centres undefined)
Activity [1]: 16 nM | activation at 10 µM [3]: 52% | remaining at 1 h [5]: < 1%

O=C1Nc2ccc(F)c(F)c2C(CC(F)F)(c2ccc(F)cc2)N1CC(F)(F)F (centres undefined)
fraction unbound [6]: 0.015 | Activity [7]: Active | half-life [8]: 5.8 h | clearance [9]: 55 mL/min/kg | Activity [10]: Active | bioavailability [11]: 15% | Ratio [12]: 1.2 | clearance [13]: 23 mL/min/kg | clearance [14]: 10.5 mL/min/kg | Vd [15]: 3.6 L/kg | fraction unbound [16]: 0.021 | half-life [17]: 1.6 h | Activity [18]: Active | inhibition in vivo at 10 mg/kg [19]: 70% | Activity [1]: 14 nM | activation at 10 µM [3]: 35% | bioavailability [20]: 15% | half-life [21]: 5.9 h | Vd [22]: 6.7 L/kg | Ratio [23]: 1.5 | Vd [24]: 9.8 L/kg | remaining at 1 h [5]: 68% | inhibition (INH) [25]: tde

CCCC1(c2cccc(OC)c2)c2cc(Cl)ccc2NC(=O)N1CC(F)(F)F (centres undefined)
Activity [1]: 171 nM

CCCC1(c2ccc(F)cc2)c2cc(Cl)ccc2NC(=O)N1CC(F)(F)F (single isomer, unassigned; 24A)
Activity [1]: 25 nM

CCC1(c2ccccc2)c2c(ccc(F)c2F)NC(=O)N1CC(F)(F)F (stereo in doubt; 36B)
Activity [1]: 2040 nM
